The list is not random: actives were taken first. Their share in the collection is about 4.9%.
STAT3 act – activators of IL-6 induced STAT3 signaling; U3A cells, IL-6 STAT3-luciferase reporter, luminescence; 100% = signal with IL-6 EC80 alone; activation (% of control), % at 5.6 µM; 0.91% of 190,000 active;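 active = activation above the screen-wide mean of compound activation plus 3 SD, cut at about 130% in these data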;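 note: 0% = background luminescence of wells with medium and substrate only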
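Test system: Human STAT1-deficient U3A cells with stable STAT3-luciferase reporter | Also added: Interleukin-6, 33 ng/mL | Timing: Compound pre-incubation 1 h before IL-6, then 6 h stimulation at 37 °C | Technique: Luciferase reporter luminescence | Read-out: Percent of IL-6-only median luminescence | Benchmarks: IL-6-only wells as 100% reference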
STAT3 inh – reduces IL-6 driven STAT3 reporter signal; U3A cells, IL-6 STAT3-luciferase reporter, luminescence; host cell line lacks STAT1; inhibition, % at 5.5 µM; 0.89% of 190,000 active; AID 862;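 active = inhibition above the mean inhibition across all screened compounds plus 3 SD, cut at about 44% in these data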;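 note: 0% = DMSO only wells and 100% = 100 µM nifuroxazide control wells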
NF-kB neuron act – compounds increasing NF-kB expression in human neuronal cells; fold change at 12.5 µM; NF-kB reporter expression; stronger effect = higher value; 1.6% of 190,000 active; in the data active = fold change above about 3.3
STAT1 inh – inhibitors of IFN-gamma induced STAT1 signaling | 0.35% of 200,000 active | inhibition, % at 5.5 µM | NIH 3T3 STAT1-luciferase reporter, luminescence;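 active = inhibition above a set limit, the mean inhibition across all tested compounds plus 3 SD, cut at about 34% in these data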;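 note: 0% = IFN-gamma with DMSO and 100% = IFN-gamma with 300 µM nifuroxazide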
STAT1 act – STAT1 signaling activation | NIH 3T3 STAT1-luciferase reporter, IFN-gamma, luminescence; 100% = IFN-gamma alone, no compound | activation (% of control), % at 5.5 µM | 2.6% of 200,000 active | AID 932;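 active = activation above the screen-wide mean activation plus 3 SD, cut at about 130% in these data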;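 note: raw ratio to IFN-gamma control signal so 100% means no change and 0% no light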
APP 5'UTR act – activates APP 5'UTR luciferase reporter. SH-SY5Y APP 5'UTR luciferase reporter, luminescence; zero percent = DMSO vehicle wells. activation, % at 2 µM. 1% of 190,000 active. AID 1276;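 active = activation above a set limit, based on mean plus 3 SD of controls, cut at about 140% in these data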
The depositor's hits bear a star; . = not tested or not shown.

SMILES | STAT3 act | STAT3 inh | NF-kB neuron act | STAT1 inh | STAT1 act | APP 5'UTR act
COc1cccc(-c2nc3sc4c(c3c(=O)[nH]2)CCCCC4)c1 | 106 | -6 | 1.8 | -11 | 110 | 184*
O=C(NC(=S)Nc1ccccc1N1CCCCC1)c1ccccc1 | 104 | -1 | 1.4 | -10 | 108 | 12
COc1ccccc1CN1CCN(Cc2nc(-c3cccs3)no2)CC1 | 107 | 4 | 1.6 | -11 | 109 | 28
CC(C)CC1c2[nH]c3ccccc3c2CCN1CCCn1cccn1 (configuration not stated) | 133* | -31 | 0.75 | 8 | 91 | 2
O=C(CSc1nnc(-c2ccco2)o1)c1ccc[nH]1 | 111 | -5 | 2.3 | -33 | 130* | 73
CC(C)(C)NC(=O)COC(=O)/C=C/c1ccccc1[N+](=O)[O-] | 106 | -9 | 1.2 | 11 | 90 | -1
Cn1nccc1C(=O)N1CCc2c([nH]c3ccccc23)C1c1ccc(F)cc1 (configuration not stated) | 109 | -8 | 0.86 | -1 | 99 | 1
Cc1cccnc1Nc1nc(-c2ccc(O)cc2O)cs1 | 97 | 6 | 3.9* | -23 | 121 | 36
Cc1ccc(NC(=O)Nc2ccc3c(c2)N(C)C(=O)CS3)nc1 | 74 | 33 | 1.1 | -31 | 129* | -1
O=C1CC(c2ccc(F)cc2)Sc2ccccc2N1 (configuration not stated) | 135* | -38 | 1.1 | -9 | 108 | -8
COc1ccc(OCc2cccc(C(=O)Nc3cc(C)on3)c2)cc1 | 44 | 69* | 2.7 | 58* | 53 | 66
S=C1NC(c2cccs2)=CC(c2ccc(Br)cc2)N1 (configuration not stated) | 115 | -13 | 4* | 7 | 94 | 12
O=C(c1ccco1)N1CCN(C(=O)N2c3ccccc3Sc3ccccc32)CC1 | 122 | -22 | 4.7* | -1 | 101 | -93
O=C(CC1Nc2ccccc2NC1=O)NCCc1ccccc1 (configuration not stated) | 102 | 2 | 1.1 | -9 | 109 | 0
ClCc1ncc(-c2ccc(Cl)cc2)o1 | 100 | 5 | 0.99 | 3 | 97 | -21
Cc1ccc(C(=O)O/N=C(\N)c2ccc(Br)cc2)cc1 | 91 | 18 | 3.8* | -40 | 137* | 36
O=C(Cc1ccc(Br)cc1)c1ccc(O)cc1O | 111 | -7 | 1.9 | -33 | 130* | 41
CC1CCCC(C)N1C(=O)CSc1nnc(-c2cccs2)o1 (configuration not stated) | 101 | 2 | 2.7 | -51 | 147* | 98
CC(=O)Nc1nc2ccccc2[nH]1 | 98 | 8 | 1.2 | -14 | 110 | 17
Cc1ccc(NC(=S)N/C(=N/S(=O)(=O)c2ccccc2)c2ccccc2)cc1 | 101 | -2 | 2.4 | -49 | 143* | 55
Cc1c(Br)c([N+](=O)[O-])nn1CC(=O)Nc1c(C)n(C)n(-c2ccccc2)c1=O | 99 | 0 | 0.91 | -3 | 102 | -2
COc1ccc(C(=O)c2c[nH]c3ccccc23)cc1 | 109 | -12 | 3.5* | -43 | 134* | 96
COc1ccc(NC(=O)Nc2ccc(F)c(Cl)c2)cc1 | 95 | 11 | 2.6 | -13 | 112 | 106
Cc1ccc(N2CCN(c3ccc(NCc4nc5ccccc5n4C)cc3)CC2)cc1 | 114 | -12 | 0.96 | 1 | 99 | -15
O=S(=O)(Cc1cc(-c2ccccc2)no1)c1ccccc1 | 90 | 19 | 1.6 | -31 | 129* | 34
SMILES | STAT3 act | STAT3 inh | NF-kB neuron act | STAT1 inh | STAT1 act | APP 5'UTR act
COc1ccc(-c2cc(C(F)(F)F)n3nc(C(=O)Nc4c(C)n(C)n(-c5ccccc5)c4=O)cc3n2)cc1 | 86 | 18 | 1 | 4 | 96 | 28
CNC(=S)Nc1cccc(C(C)=O)c1 | 101 | 3 | 1.1 | -8 | 105 | -4
CN(C)CC(C)(C)CNC(C(=O)Nc1ccc(Cl)cc1C(F)(F)F)c1ccccc1 (configuration not stated) | 92 | 12 | 1.1 | 5 | 95 | -6
CCCCCCN(C(=O)CCCCCN1C(=O)NC(c2ccc(Cl)cc2)C(C(=O)OCc2ccccc2)=C1C)C(C(=O)NCCCC)c1ccc(OCC(=O)OC)c(C(=O)OC)c1 (configuration not stated) | 106 | -10 | 1.2 | 9 | 92 | 2
CCn1c(C)nc2cc(C(=O)OC)ccc21 | 110 | -5 | 1.3 | -11 | 110 | 2
Cc1ccccc1C(=O)Oc1cccc(Nc2ncnc3ccccc23)c1 | 43 | 67* | . | 24 | 78 | 23
O=C(c1cnccn1)N1CCc2c([nH]c3ccccc23)C1c1cccc(Cl)c1 (configuration not stated) | 132 | -32 | 0.9 | 4 | 95 | -5
Cc1ccccc1NC(=S)Nc1ccc(Br)cc1 | 98 | 1 | 0.98 | 3 | 98 | 7
c1ccc2[nH]c(SCC3CCCCO3)nc2c1 (configuration not stated) | 98 | 6 | 3.7* | -36 | 131* | 152*
C=CCN(CC=C)CCCOc1ccc(Br)cc1Cl | 100 | 4 | 1.3 | -4 | 102 | 1
Cc1cc(C)n(-c2n[nH]c(C)c2[N+](=O)[O-])n1 | 100 | 6 | . | -8 | 108 | 29
CCOc1ccc(OCc2cccc(C(=O)N3CCOCC3)c2)cc1 | 17 | 96* | 3.4* | 82* | 24 | -48
CCC(=O)Nc1ccc2c(c1)C(=O)c1ccccc1C2=O | 94 | 14 | 4.2* | -54 | 148* | 104
Cc1cc(C(=O)O)ccc1N/C=C1\CCCC(C)C1=O (configuration not stated) | 77 | 31 | 4* | -54 | 150* | 149*
Cc1nccn1CCC(=O)Nc1ccc(Cl)cc1 | 104 | 8 | 1.4 | -1 | 100 | 8
Cc1ccccc1Oc1ccc(Oc2ccccc2C)nn1 | 113 | -8 | 2.2 | -34 | 131* | 66
O=c1c2ccccc2nnn1COc1cccc2ccccc12 | 102 | 6 | 2.1 | -35 | 130* | 49
CCOc1ccc(Nc2ncnc3c2cnn3-c2ccccc2)cc1 | 91 | 11 | 1 | -10 | 110 | 21
O=C(Nc1cccc(Cl)c1)Nc1ccc(Br)cc1F | 83 | 20 | 1 | -13 | 112 | 64
CC(C)NC(=O)COC(=O)c1ccccc1C(=O)c1ccccc1 | 105 | 0 | 1.2 | 3 | 99 | 5
c1ccc(-c2nnc(-c3ccccc3)o2)cc1 | 99 | 4 | 4.6* | -43 | 139* | 163*
O=C(CC(C(=O)O)c1c[nH]c2ccccc12)c1ccccc1 (configuration not stated) | 136* | -34 | 1.1 | -4 | 103 | -3
OCCn1c(-c2ccc(F)cc2)csc1=Nc1ccccc1 | 96 | 4 | 1.5 | -8 | 108 | 16
NC1=NC(=O)/C(=C\c2ccsc2)S1 | 106 | -3 | 1.5 | -13 | 110 | 15

Source: PubChem
